From ChEMBL document CHEMBL1153999, “5,6-Diarylanthranilo-1,3-dinitriles as a new class of antihyperglycemic agents” (Bioorg Med Chem Lett, 2009)
≈ marks a conversion by molar mass, not a printed value. Calls of active or inactive are those of the source. No cut-off for these calls is given here.

Tests used:
[1] = biological target: T1, Tyrosine-protein phosphatase non-receptor type 1 (Homo sapiens) (UniProt P18031); assay: Inhibition of PTP1B at 100 uM
T1 sequence (whole entry): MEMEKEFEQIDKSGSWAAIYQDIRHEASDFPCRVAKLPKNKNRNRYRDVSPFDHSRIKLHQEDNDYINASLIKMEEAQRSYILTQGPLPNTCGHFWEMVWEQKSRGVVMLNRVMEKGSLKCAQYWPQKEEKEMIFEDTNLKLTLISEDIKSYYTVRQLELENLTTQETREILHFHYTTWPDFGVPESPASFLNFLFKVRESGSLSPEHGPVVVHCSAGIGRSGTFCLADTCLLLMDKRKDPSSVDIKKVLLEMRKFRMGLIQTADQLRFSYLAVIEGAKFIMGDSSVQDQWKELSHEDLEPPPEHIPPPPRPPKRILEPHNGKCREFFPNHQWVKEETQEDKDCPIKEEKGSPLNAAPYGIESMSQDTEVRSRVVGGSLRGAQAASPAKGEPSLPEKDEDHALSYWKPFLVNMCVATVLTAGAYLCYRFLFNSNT
Outline: (§1)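 The PTP-1B assay used 10 mM pNPP in 50 mM HEPES (pH 7.0) with 1 mM DTT and 2 mM EDTA, 1.0 mL, 37 °C for 30 min. It was stopped with 0.1 N NaOH and read at 410 nm. p-Nitrophenolate was calculated with ε 1.78 × 10⁴ M⁻¹ cm⁻¹. Sodium vanadate was the reference.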

[2] = biological target: T2, Glucose-6-phosphatase catalytic subunit 1 (Homo sapiens) (UniProt P35575); assay: Inhibition of glucose-6-phosphatase at 100 uM
T2 sequence (whole entry): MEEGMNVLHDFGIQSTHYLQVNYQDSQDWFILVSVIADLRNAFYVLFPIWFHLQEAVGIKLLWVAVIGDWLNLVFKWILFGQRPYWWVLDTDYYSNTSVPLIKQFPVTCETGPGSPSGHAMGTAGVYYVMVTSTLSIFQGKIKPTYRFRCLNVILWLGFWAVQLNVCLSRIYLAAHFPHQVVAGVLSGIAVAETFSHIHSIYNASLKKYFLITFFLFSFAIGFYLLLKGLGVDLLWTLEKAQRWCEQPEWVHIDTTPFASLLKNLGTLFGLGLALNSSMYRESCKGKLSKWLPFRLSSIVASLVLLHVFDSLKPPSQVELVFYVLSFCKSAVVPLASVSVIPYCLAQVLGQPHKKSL
Outline: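 Compound was preincubated 10 min with glucose-6-phosphatase in 1.0 mL of 0.3 M citrate (pH 6.0), 28 mM EDTA, 14 mM NaF and 200 mM glucose-6-phosphate. The mixture was incubated 30 min at 37 °C and stopped with 10% TCA. Released Pi in the supernatant was measured by Taussky–Shorr; activity is µmol Pi/min/mg protein.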

Glycogen phosphorylase [3] = assay: Inhibition of glycogen phosphorylase at 100 uM
[4] = biological target: Maltase-glucoamylase (Homo sapiens) (UniProt O43451); assay: Inhibition of alpha-glucosidase at 100 uM
Chain of Maltase-glucoamylase (Homo sapiens) (O43451 whole entry, looked up): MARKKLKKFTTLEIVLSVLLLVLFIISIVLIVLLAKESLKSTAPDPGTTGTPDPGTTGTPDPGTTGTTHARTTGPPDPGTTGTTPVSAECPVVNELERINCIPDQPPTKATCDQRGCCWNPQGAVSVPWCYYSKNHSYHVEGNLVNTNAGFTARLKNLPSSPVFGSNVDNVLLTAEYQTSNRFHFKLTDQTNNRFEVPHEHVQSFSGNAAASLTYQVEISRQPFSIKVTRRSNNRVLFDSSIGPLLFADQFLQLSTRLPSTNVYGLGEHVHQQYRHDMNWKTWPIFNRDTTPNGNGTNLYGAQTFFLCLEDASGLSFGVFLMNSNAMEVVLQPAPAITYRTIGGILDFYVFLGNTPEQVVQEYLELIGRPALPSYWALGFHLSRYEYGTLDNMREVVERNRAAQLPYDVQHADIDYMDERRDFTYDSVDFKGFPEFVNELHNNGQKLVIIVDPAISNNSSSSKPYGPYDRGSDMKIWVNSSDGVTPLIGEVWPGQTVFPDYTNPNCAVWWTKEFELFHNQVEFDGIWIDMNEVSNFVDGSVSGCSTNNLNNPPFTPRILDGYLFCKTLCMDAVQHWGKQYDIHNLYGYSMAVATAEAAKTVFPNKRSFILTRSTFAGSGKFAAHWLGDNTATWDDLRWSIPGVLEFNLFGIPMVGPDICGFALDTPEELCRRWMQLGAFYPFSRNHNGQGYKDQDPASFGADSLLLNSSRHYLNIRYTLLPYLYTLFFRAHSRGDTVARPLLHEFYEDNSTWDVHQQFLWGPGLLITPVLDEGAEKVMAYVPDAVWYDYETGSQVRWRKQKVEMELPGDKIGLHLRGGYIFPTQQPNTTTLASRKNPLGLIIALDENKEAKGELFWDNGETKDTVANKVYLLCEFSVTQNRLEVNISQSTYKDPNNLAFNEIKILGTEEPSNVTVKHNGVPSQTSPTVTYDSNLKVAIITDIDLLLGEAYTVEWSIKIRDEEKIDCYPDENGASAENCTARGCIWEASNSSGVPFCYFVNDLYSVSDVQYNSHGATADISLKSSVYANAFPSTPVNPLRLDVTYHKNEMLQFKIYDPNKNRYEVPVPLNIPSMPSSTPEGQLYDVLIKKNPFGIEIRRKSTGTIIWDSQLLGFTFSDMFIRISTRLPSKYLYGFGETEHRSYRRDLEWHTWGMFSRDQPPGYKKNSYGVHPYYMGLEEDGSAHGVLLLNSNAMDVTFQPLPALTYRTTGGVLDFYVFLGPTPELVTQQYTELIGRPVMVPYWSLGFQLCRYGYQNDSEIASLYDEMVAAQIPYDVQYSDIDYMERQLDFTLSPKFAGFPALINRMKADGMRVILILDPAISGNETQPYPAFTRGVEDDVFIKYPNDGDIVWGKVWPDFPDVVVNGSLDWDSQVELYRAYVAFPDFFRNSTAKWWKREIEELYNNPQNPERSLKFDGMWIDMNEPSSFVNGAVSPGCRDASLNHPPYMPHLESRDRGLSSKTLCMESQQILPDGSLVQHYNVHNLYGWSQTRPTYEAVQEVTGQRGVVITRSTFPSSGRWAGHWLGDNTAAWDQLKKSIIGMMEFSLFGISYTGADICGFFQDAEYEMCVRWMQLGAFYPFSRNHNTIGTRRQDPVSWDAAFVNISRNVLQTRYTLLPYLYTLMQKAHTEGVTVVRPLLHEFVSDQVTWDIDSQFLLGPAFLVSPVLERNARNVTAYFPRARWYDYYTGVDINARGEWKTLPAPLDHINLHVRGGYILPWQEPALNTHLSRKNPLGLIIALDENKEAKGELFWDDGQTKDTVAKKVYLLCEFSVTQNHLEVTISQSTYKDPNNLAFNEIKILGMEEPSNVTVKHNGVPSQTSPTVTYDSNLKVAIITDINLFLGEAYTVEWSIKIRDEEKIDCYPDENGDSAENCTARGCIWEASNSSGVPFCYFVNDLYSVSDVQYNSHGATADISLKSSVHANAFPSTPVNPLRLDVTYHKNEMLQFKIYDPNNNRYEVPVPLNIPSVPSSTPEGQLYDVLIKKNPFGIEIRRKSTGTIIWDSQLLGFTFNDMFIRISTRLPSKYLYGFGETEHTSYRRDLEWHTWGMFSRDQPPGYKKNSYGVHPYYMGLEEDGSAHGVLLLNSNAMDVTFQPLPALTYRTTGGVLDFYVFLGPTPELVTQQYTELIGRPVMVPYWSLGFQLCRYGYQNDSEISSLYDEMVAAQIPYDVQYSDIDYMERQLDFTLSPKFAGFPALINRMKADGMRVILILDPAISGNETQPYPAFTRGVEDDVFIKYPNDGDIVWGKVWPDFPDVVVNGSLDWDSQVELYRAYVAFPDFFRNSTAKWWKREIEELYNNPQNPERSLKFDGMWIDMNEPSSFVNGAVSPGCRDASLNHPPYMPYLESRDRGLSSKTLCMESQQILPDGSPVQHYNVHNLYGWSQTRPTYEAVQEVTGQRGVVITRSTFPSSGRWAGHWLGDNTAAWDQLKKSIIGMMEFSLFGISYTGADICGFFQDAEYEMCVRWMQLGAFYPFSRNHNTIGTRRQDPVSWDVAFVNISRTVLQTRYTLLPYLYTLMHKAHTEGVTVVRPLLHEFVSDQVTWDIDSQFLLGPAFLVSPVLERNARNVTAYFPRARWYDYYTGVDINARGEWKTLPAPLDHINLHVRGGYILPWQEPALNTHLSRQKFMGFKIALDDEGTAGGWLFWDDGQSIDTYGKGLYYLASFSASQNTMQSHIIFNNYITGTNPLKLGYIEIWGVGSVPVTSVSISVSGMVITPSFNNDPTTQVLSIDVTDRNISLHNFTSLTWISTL
Outline: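 Purified α-glucosidase (0.1 mg/mL) was assayed in 67 mM sodium phosphate (pH 6.8) with 1.0 mg/mL glutathione, 1 mL. The reaction was started with 3.0 mg/mL pNPG and followed at 405 nm every 30 s for 3 min.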

Glycogen phosphorylase [5] = assay: Inhibition of glycogen phosphorylase
[6] = biological target: T3, Tyrosine-protein phosphatase non-receptor type 1 (Homo sapiens, UniProt P18031); assay: Inhibition of PTP1B; outline: as §1
T3 sequence (P18031 whole entry): T1 sequence (whole entry)

Rattus norvegicus [7] = assay: Antihyperglycemic activity in Sprague-Dawley rat assessed as inhibition of streptozotocin-induced increase in blood glucose level at 100 mg/kg, po after 5 hrs; format: functional; parameters: scale not given: the % may be the effect or the level left
Outline: (§2)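 Overnight-fasted male Sprague–Dawley rats were made diabetic with streptozotocin 60 mg/kg ip in 100 mM citrate (pH 4.5). Rats with glucose >10 mM at 48 h and a baseline of 140–270 mg/dL were used, 5 per group. Test suspension or 1% gum acacia vehicle was given orally, then sucrose 2.5 g/kg orally 30 min later. Glucose was read at 30–1440 min; % activity is from AUC versus vehicle (Dunnett test).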

Rattus norvegicus [8] = assay: Antihyperglycemic activity in Sprague-Dawley rat assessed as inhibition of streptozotocin-induced increase in blood glucose level at 100 mg/kg, po after 24 hrs; format: functional; parameters: scale not given: the % may be the effect or the level left; outline: as §2
[9] = Solubility in triple distilled water; format: physicochemical
Rattus norvegicus [10] = assay: Toxicity in Sprague-Dawley rat up to 250 mg/kg, po; format: organism-based; parameters: dose 250 mg/kg, route oral; conditions: in vivo

Row | SMILES | inhibition [1] | inhibition [2] | inhibition (Glycogen phosphorylase [3]) | inhibition [4] | IC50 (Glycogen phosphorylase [5]) | IC50 [6] | solubility [9] | Activity (Rattus norvegicus [7]) | Activity (Rattus norvegicus [8]) | Activity (Rattus norvegicus [10])
1 | COc1ccc(-c2c(C)c(N3CCCCC3)c(C#N)c(N)c2C#N)cc1 | inactive | 33.3% | 15.7% | – | – | – | – | – | – | –
2 | CSc1c(C#N)c(N)c(C#N)c(Cc2ccccc2)c1-c1ccccc1 | – | 24.5% | 11.6% | – | – | – | – | – | – | –
3 | COc1ccc(-c2c(C)c(SC)c(C#N)c(N)c2C#N)cc1 | 0% | 12.3% | 37.5% | 17.3% | – | – | – | – | – | –
4 | COc1ccc(-c2c(C)c(C#N)c(N)c(C#N)c2SC)cc1OC | 0% | 6.1% | 10% | 6.7% | – | – | – | – | – | –
5 | COc1ccc(-c2c(C#N)c(N)c(C#N)c(SC)c2-c2ccc(F)cc2)c(OC)c1 | 28.2% | 1.9% | 74.3% | 11.5% | 79 µM | – | – | – | – | –
6 | CSc1c(C#N)c(N)c(C#N)c(-c2ccccc2)c1-c1ccccc1 | 81.6% | 7.4% | inactive | 10.5% | – | 58 µM | 0.13 µg/mL (≈ 0.381 µM) | 24.1% | 28.1% | Non-toxic
7 | COc1ccc(-c2c(C#N)c(N)c(C#N)c(SC)c2-c2ccc(F)cc2)cc1 | 48.8% | 5.5% | inactive | 13.4% | – | – | – | 22.1% | 25.2% | –
8 | CN(C)C(=N)NC(=N)N [METFORMIN] | – | – | – | – | – | – | – | 20.9% | 21.9% | –
9 | Cc1c(-c2ccccc2)c(C#N)c(N)c(C#N)c1N1CCCCC1 | 31.1% | 38.2% | 4.7% | – | – | – | – | – | – | –
10 | COc1ccc(-c2c(C#N)c(N)c(C#N)c(SC)c2-c2ccc(OC)cc2)cc1 | 76.9% | 5.5% | 6.9% | 14.4% | – | 72 µM | – | 17.5% | 17.6% | Non-toxic

More lines, main results first:

Row | inhibition [1] | inhibition [2] | inhibition (Glycogen phosphorylase [3]) | inhibition [4] | IC50 (Glycogen phosphorylase [5]) | IC50 [6] | solubility [9] | SMILES | Activity (Rattus norvegicus [7]) | Activity (Rattus norvegicus [8]) | Activity (Rattus norvegicus [10])
11 | inactive | 10.9% | 2.3% | – | – | – | – | Cc1c(-c2ccccc2)c(C#N)c(N)c(C#N)c1N1CCC(C)CC1 | – | – | –
12 | 30.7% | 0.3% | 13.8% | 25.9% | – | – | – | COc1ccc(-c2c(C#N)c(N)c(C#N)c(SC)c2-c2ccc(OC)c(OC)c2)cc1 | – | – | –
13 | 61.5% | 6.8% | 37.9% | 5.7% | – | 86 µM | – | COc1ccc(-c2c(C#N)c(N)c(C#N)c(SC)c2-c2ccccc2)cc1 | 26.5% | 36.9% | Non-toxic
14 | 25.6% | 0.08% | 50% | 10.5% | – | – | – | COc1ccc(-c2c(C)c(C#N)c(N)c(C#N)c2SC)c(OC)c1 | – | – | –
15 | inactive | 0.96% | 45% | 6.7% | – | – | – | CSc1c(C)c(-c2ccccc2)c(C#N)c(N)c1C#N | – | – | –
16 | 3.6% | 41.8% | 5% | 17.3% | – | – | – | CSc1c(C#N)c(N)c(C#N)c(C)c1-c1ccc(F)cc1 | – | – | –
17 | 58.5% | 14.4% | 55% | 22.1% | – | – | – | CSc1c(C#N)c(N)c(C#N)c(C)c1-c1ccc(C(F)(F)F)cc1 | – | – | –
18 | 7.3% | 19.3% | 12.5% | 6.7% | – | – | – | CSc1c(C)c(-c2ccc(Cl)cc2)c(C#N)c(N)c1C#N | – | – | –
19 | 40.2% | 8.2% | 20% | inactive | – | – | – | CSc1c(C#N)c(N)c(C#N)c(C)c1-c1ccccc1F | – | – | –
